Results taken from ChEMBL document CHEMBL4028809, “Dual-tail approach to discovery of novel carbonic anhydrase IX inhibitors by simultaneously matching the hydrophobic and hydrophilic halves of the active site” (Eur J Med Chem, 2017).
Activity calls are given as the source filed them. The rule behind the calls is not given here.

Legend:
HT-29 [1] = test: Cytotoxicity against human HT-29 cells assessed as cell viability at 100 uM after 72 hrs under normoxic condition by MTT assay relative to control; type: functional; settings: for viability at 100 µM: HT-29, 72 h, read-out: Activity
Outline: (§1)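 HT-29 or MDA-MB-231 cells seeded at 5 × 10^4 per well and stabilized 24 h at 37 °C, then exposed to a single 0.1 mM dose for 72 h, in hypoxia (0.5% O2, 5% CO2, balance N2, modular chamber) or normoxia (20% O2, 5% CO2). MTT at 5 mg/mL added for 4 h; formazan dissolved in DMSO; absorbance read at 540 nm.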

HT-29 [2] = test: Cytotoxicity against human HT-29 cells assessed as cell viability at 100 uM after 72 hrs under hypoxic condition condition by MTT assay relative to control; type: functional; settings: for viability at 100 µM: HT-29, 72 h, read-out: Activity; outline: as §1
MDA-MB-231 [3] = test: Cytotoxicity against human MDA-MB-231 cells assessed as cell viability at 100 uM after 72 hrs under normoxic condition by MTT assay; type: functional; settings: for viability at 100 µM: MDA-MB-231, 72 h, read-out: Activity; outline: as §1
MDA-MB-231 [4] = test: Cytotoxicity against human MDA-MB-231 cells assessed as cell viability at 100 uM after 72 hrs under hypoxic condition by MTT assay; type: functional; settings: for viability at 100 µM: MDA-MB-231, 72 h, read-out: Activity; outline: as §1
Carbonic anhydrase 9 = Carbonic anhydrase 9 (Homo sapiens, UniProt Q16790); test: Inhibition of recombinant human carbonic anhydrase 9 using 4-nitrophenylacetate as substrate pretreated for 15 mins prior to test by spectrophotometric method
Carbonic anhydrase 2 = Carbonic anhydrase 2 (Homo sapiens, UniProt P00918); test: Inhibition of recombinant human carbonic anhydrase 2 using 4-nitrophenylacetate as substrate pretreated for 15 mins prior to test by spectrophotometric method

Compound | Activity (HT-29 [1]) | Activity (HT-29 [2]) | Activity (MDA-MB-231 [3]) | Activity (MDA-MB-231 [4]) | IC50 (Carbonic anhydrase 9) [nM] | viability at 100 µM (HT-29 [1]) [%] | viability at 100 µM (HT-29 [2]) [%] | viability at 100 µM (MDA-MB-231 [3]) [%] | viability at 100 µM (MDA-MB-231 [4]) [%] | IC50 (Carbonic anhydrase 2) [µM]
CC(=O)Nc1nnc(S(N)(=O)=O)s1 | inactive | inactive | inactive | inactive | – | – | – | – | – | –
COc1cccc(/C=C/C(=O)N[C@@H]2[C@@H](O)[C@H](O)[C@@H](CO)O[C@H]2NC(=S)Nc2ccc(S(N)(=O)=O)cc2)c1OC | – | – | – | – | 33 | 73 to 79 | 63 to 77 | 89 to 99 | 69.5 to 79.9 | –
COc1ccccc1/C=C/C(=O)N[C@@H]1[C@@H](O)[C@H](O)[C@@H](CO)O[C@H]1NC(=S)Nc1ccc(S(N)(=O)=O)cc1 | – | – | – | – | 60 | 73 to 79 | 63 to 77 | 89 to 99 | 69.5 to 79.9 | –
COc1ccc(/C=C/C(=O)N[C@@H]2[C@@H](O)[C@H](O)[C@@H](CO)O[C@H]2NC(=S)Nc2ccc(S(N)(=O)=O)cc2)cc1 | – | – | – | – | 152 | 73 to 79 | 63 to 77 | 89 to 99 | 69.5 to 79.9 | –
N[C@@H]1[C@@H](O)[C@H](O)[C@@H](CO)O[C@H]1NC(=S)Nc1ccc(S(N)(=O)=O)cc1 | – | – | – | – | 667 | – | – | – | – | 0.203
COc1cc(/C=C/C(=O)N[C@@H]2[C@@H](O)[C@H](O)[C@@H](CO)O[C@H]2NC(=S)Nc2ccc(S(N)(=O)=O)cc2)cc(OC)c1OC | – | – | – | – | 46 | 73 to 79 | 63 to 77 | 89 to 99 | 69.5 to 79.9 | –
COc1ccc(/C=C/C(=O)N[C@@H]2[C@@H](O)[C@H](O)[C@@H](CO)O[C@H]2NC(=S)Nc2ccc(S(N)(=O)=O)cc2)c(OC)c1 | inactive | inactive | inactive | inactive | 7 | – | – | – | – | –
COc1cc(OC)c(OC)cc1/C=C/C(=O)N[C@@H]1[C@@H](O)[C@H](O)[C@@H](CO)O[C@H]1NC(=S)Nc1ccc(S(N)(=O)=O)cc1 | – | – | – | – | 37 | 73 to 79 | 63 to 77 | 89 to 99 | 69.5 to 79.9 | –
COc1cccc(/C=C/C(=O)N[C@@H]2[C@@H](O)[C@H](O)[C@@H](CO)O[C@H]2NC(=S)Nc2ccc(S(N)(=O)=O)cc2)c1 | – | – | – | – | 95 | 73 to 79 | 63 to 77 | 89 to 99 | 69.5 to 79.9 | –
COc1ccc(/C=C/C(=O)O)cc1 [4-METHOXYCINNAMIC ACID] | – | – | – | – | 850000 | – | – | – | – | 760
COc1ccc(/C=C/C(=O)N[C@H]2[C@H](OC)O[C@H](CO)[C@@H](O)[C@@H]2O)cc1 | – | – | – | – | 20000 | – | – | – | – | –
